# Measured values reported in PubChem BioAssay AID1496 (Sanford-Burnham Center for Chemical Genomics, 2009).
# Hit rate of the full screen: of about 220,000 compounds, about 990 (0.45%) were called active.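 The calls were made as follows: active = inhibition over about 50% at 20 µM in the single-dose screen (limit read from the data); inactive = the rest.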 Only a selection was taken, and actives are over-represented in it overall.
# Target: Runt-related transcription factor 1 (Homo sapiens) + Core-binding factor subunit beta (Homo sapiens) (UniProt Q01196+Q13951)
# Sequence (Q01196 whole entry, looked up): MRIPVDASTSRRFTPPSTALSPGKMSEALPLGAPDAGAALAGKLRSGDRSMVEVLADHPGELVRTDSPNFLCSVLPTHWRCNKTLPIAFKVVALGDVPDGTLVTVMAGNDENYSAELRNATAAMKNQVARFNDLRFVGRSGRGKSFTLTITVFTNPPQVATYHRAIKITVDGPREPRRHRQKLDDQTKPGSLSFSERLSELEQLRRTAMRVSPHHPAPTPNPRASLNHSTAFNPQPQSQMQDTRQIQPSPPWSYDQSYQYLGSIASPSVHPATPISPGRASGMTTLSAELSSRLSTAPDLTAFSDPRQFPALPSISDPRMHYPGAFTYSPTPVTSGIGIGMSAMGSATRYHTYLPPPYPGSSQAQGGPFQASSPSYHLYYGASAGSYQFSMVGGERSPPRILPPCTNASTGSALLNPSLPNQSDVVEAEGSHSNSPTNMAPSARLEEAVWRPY
# Sequence (Q13951 whole entry, looked up): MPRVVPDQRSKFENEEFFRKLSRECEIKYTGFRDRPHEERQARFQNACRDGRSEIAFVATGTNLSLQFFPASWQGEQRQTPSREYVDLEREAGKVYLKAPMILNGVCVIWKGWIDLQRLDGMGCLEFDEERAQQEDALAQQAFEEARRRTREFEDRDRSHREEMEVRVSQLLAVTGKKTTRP
# Test: inhibitors of RUNX1 Runt–CBFb binding, primary screen, biochemical, FRET, Cerulean-Runt, Venus-CBFb, uHTS (AID 1496);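 also: 0% = DMSO wells and 100% = excess unlabeled CBFb competitor control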
# Conditions: Cerulean-Runt/Venus-CBFb FRET ratio 530/480, 1 h; at 20 µM; stronger effect = higher value
# Outline: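 test system = Cerulean-Runt domain fusion protein, energy donor | probe or stimulus = Venus-CBFb binding partner, 100 nM | incubation = two 1 h room-temperature incubations shielded from light | detection = fluorescence energy transfer, 422 nm excitation, 530/480 nm emission | measure = loss of energy transfer signal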
row,Structure (SMILES),inhibition
1,O=C(Nc1cccc2ncccc12)C(Cl)(Cl)Cl,-0.7% (inactive)
2,O=C(Nc1ccc(S(=O)(=O)Nc2nccs2)cc1)c1cc(-c2ccncc2)nc2ccccc12,-7.7% (inactive)
3,COCc1[nH]nc2c1C(C1C=CCCC1)C(C#N)=C(N)O2 (configuration not stated),-0.2% (inactive)
4,OCCN1CCN(C(=S)c2ccc(-c3ccccc3)cc2)CC1,53.6% (active)
5,CCOC(=O)c1ccc(N=C2SC(C(=O)NC)CC(=O)N2CCc2ccccc2)cc1 (configuration not stated),-3% (inactive)
6,COCC(C)OC(=O)c1c(N)n(CCCN2CCOCC2)c2nc3ccccc3nc12 (configuration not stated),67.9% (active)
7,Cc1noc(C)c1-c1nc(CSc2ccc(Cl)cc2)no1,0.4% (inactive)
8,COc1cccc2sc(Nc3nc(C)c(C(C)=O)s3)nc12,66.3% (active)
9,CC(/C=C/c1ccco1)=N/NC(=O)C1COc2ccccc2O1 (configuration not stated),2.3% (inactive)
10,COc1ccc(C(=O)C2CCCN(C(=O)c3cnsn3)C2)c(C)c1 (configuration not stated),-0.7% (inactive)
11,CCC(=O)Nc1c(S(=O)(=O)c2ccccc2)c2nc3ccccc3nc2n1Cc1ccccc1,78.8% (active)
12,CC(C)(C)c1nnc(NC(=O)C2c3ccccc3Oc3ccccc32)s1,21% (inactive)
13,COc1cccc(Nc2nc(N)c([N+](=O)[O-])c(NCc3ccco3)n2)c1,0.2% (inactive)
14,COc1ccc(CCn2c(=N)c(C(=O)NCc3ccco3)cc3c(=O)n4cccc(C)c4nc32)cc1,107% (active)
15,COC(=O)c1noc(C)c1-c1ccnn1C(=O)c1ccc(Cl)cc1,0% (inactive)
16,Clc1ccc(C[n+]2cc(-c3ccc(Cl)cc3)n3c2CCC3)cc1,0.1% (inactive)
17,CCCN(c1ccc(C)cc1)c1nc(=O)c2cccnc2s1,0.8% (inactive)
18,CC(C)Sc1nnc([C@H](Cc2ccccc2)NC(=O)OC(C)(C)C)o1,4.8% (inactive)
19,CC(C)(C)c1ccc(C(=O)NCCn2c(N)c(C#N)c3nc4ccccc4nc32)cc1,72.8% (active)
20,O=C(CN1CCN(S(=O)(=O)/C=C/c2ccccc2)CC1)Nc1ccc(N2CCOCC2)cc1,0.6% (inactive)
21,O=[N+]([O-])c1cccc(-c2nnc3c4ccccc4c4ccccc4n23)c1,4.4% (inactive)
22,O=C(NCc1ccco1)C1CCCN(S(=O)(=O)c2cnc[nH]2)C1 (configuration not stated),1.5% (inactive)
23,Cc1cc2nc3c(=O)n(Cc4ccccc4)c(=O)[nH]c3nc2cc1N,-281% (inactive)
24,O=S(=O)(NC(=S)Nc1ccccc1)c1ccc(F)cc1,26.8% (inactive)
25,Cn1c(CC2Sc3ccccc3NC2=O)nnc1SCC(=O)c1ccc(Cl)cc1 (configuration not stated),1.9% (inactive)

row,Structure (SMILES),inhibition
1,COC(=O)c1cc(NC(=O)c2ccco2)ccc1N1CCOCC1,0.9% (inactive)
2,O=C(NCC1CCCO1)c1cc(-c2ccccc2)nc2ccccc12 (configuration not stated),1.5% (inactive)
3,CCCCN1C(=O)/C(=C/C=C2/C=Cc3ccccc3N2CC)SC1=S,27.9% (inactive)
4,O=[N+]([O-])c1ccc2c(c1)C(O)n1nc(-c3ccccc3)nc1S2 (configuration not stated),-0.7% (inactive)
5,O=C(CCN1c2ccccc2Sc2ccccc21)Nc1ccccc1,0.8% (inactive)
6,C/C(=N/OC(=O)c1c(-c2c(F)cccc2Cl)noc1C)c1cnccn1,-0.3% (inactive)
7,Cn1c(C(=O)O)ccc1S(=O)(=O)N(Cc1ccccc1)Cc1ccccc1,0.9% (inactive)
8,COC(=O)c1ccccc1N=Nc1c(C)[nH][nH]c1=O,-3.8% (inactive)
9,COc1ccc2cc1Oc1ccc(cc1)C[C@H]1c3cc(c(OC)cc3CCN1C)Oc1c(O)c(OC)cc3c1[C@H](C2)N(C)CC3,1.7% (inactive)
10,O=c1[nH]c2ccccc2n2c(-c3ccccc3)nnc12,53% (active)
11,COc1ccc(C2C(C#N)=C(N)Oc3cc(N)ccc32)cc1OC (configuration not stated),77.7% (active)
12,CCNc1nc(NCC)nc(N/N=C/c2ccc(O)c(OC)c2)n1,10% (inactive)
13,CNC(=O)c1cc2c(ccc3ccccc32)oc1=N,108% (active)
14,CCCC(=O)Nc1nnc(-c2ccccc2)o1,0.1% (inactive)
15,Cc1ccc(-c2nc3ccccc3[nH]c2=O)cc1,1.4% (inactive)
16,CCOc1ccc(C(=O)NCCCN2CCCC2=O)cc1,1% (inactive)
17,CCn1c(=N)c(S(=O)(=O)c2ccc(F)cc2)cc2c(=O)n3ccccc3nc21,10.5% (inactive)
18,Cc1ccc(-n2cc3ccc([N+](=O)[O-])cc3n2)cc1,-12.8% (inactive)
19,COc1ccc(Cl)cc1CSc1ncn[nH]1,-0.7% (inactive)
20,Oc1c(Br)cc(/C=N/NC(=S)NCC2CCCO2)cc1Br (configuration not stated),0.6% (inactive)
21,Cc1cc(F)ccc1S(=O)(=O)Nc1ncnc2scc(-c3ccc(F)cc3)c12,66.8% (active)
22,CCc1ccnc(NS(=O)(=O)c2ccc3c(c2)OCCO3)c1,2.3% (inactive)
23,CC(=O)c1sc(NC(=O)CCCOc2ccccc2C)nc1C,0.4% (inactive)
24,Cc1c(CCC(=O)O)c(=O)oc2cc3occ(-c4ccccc4)c3cc12,-3.4% (inactive)
25,COc1ccc(OC(C)C(=O)NCCc2nc3ccccc3[nH]2)cc1 (configuration not stated),-0.9% (inactive)

row,Structure (SMILES),inhibition
1,CCN(CC)S(=O)(=O)c1ccc(N2CCOCC2)c(NC(=O)C2COc3ccccc3O2)c1 (configuration not stated),84.6% (active)
2,CC(C)(C)OC(=O)c1c(N)n(CCCN2CCCC2=O)c2nc3ccccc3nc12,68.7% (active)
3,COc1ccc(S(=O)(=O)Nc2ccc3oc(C)c(C(C)=O)c3c2)cc1,0.3% (inactive)
4,COc1ccc(/C=C2\N=C3CCCN3C2=O)cc1,1.1% (inactive)
5,Cc1cccn2c(=O)c3cc(C#N)c(=O)n(CCCN4CCOCC4)c3nc12,92.6% (active)
6,Nc1nc(NCC2CCCO2)nc(Nc2ccccc2F)c1[N+](=O)[O-] (configuration not stated),-3.8% (inactive)
7,NC(=O)C1(C(N)=O)OC1c1ccc(Cl)cc1Cl (configuration not stated),0.4% (inactive)
8,CCOc1ccc2nc(N3CCCN(C(=O)Nc4ccccc4C)CC3)c(C#N)cc2c1,29.2% (inactive)
9,O=c1oc2c(CN3CCCCC3)c(O)ccc2c2c1CCCCC2,72.8% (active)
10,CCC(=O)/C=C1\Sc2ccccc2N1CC,1.3% (inactive)
11,COC(=O)c1ccc(COc2cc([N+](=O)[O-])cc3cccnc23)cc1,-0.8% (inactive)
12,CC(C)c1c(O)nc(SCCOc2ccc(Cl)cc2)[nH]c1=O,0.6% (inactive)
13,Cc1onc(-c2c(Cl)cccc2Cl)c1C(=O)NNC(=O)c1c(-c2c(Cl)cccc2Cl)noc1C,0.7% (inactive)
14,CNC(=S)NNC(=O)c1ccc(N(C)C)cc1,1.6% (inactive)
15,Cc1cccc(N2C(=O)c3cccnc3C2=O)c1,-2.4% (inactive)
16,CC1CCN(c2c(NCc3ccc(C(=O)NCc4ccccc4)cc3)c(=O)c2=O)CC1,0.6% (inactive)
17,CC1=NNC(=O)C1CCC(=O)N/N=C(\C)c1ccc(Cl)cc1 (configuration not stated),-1.6% (inactive)
18,C#CCOCCOCCOCCNc1nc(N2CCN(C(=O)[C@H](CCC(=O)O)n3cc(C(N)CO)nn3)CC2)nc(N2CCN(C(=O)[C@H](CCCCN)n3cc(C(N)[C@H](C)CC)nn3)CC2)n1 (some centres not stated),0.2% (inactive)
19,OC(c1nc2ccccc2[nH]1)C(O)C(O)C(O)c1nc2ccccc2[nH]1 (configuration not stated),-0.4% (inactive)
20,CCCn1c(=NC(C)=O)c(C(=O)OCC)cc2c(=O)n3ccccc3nc21,101% (active)
21,CCCCCCc1cc2cc(-c3nnc(-c4ccccc4)o3)c(=O)oc2cc1O,84.6% (active)
22,Cc1nc(C(=O)Nc2ccc(Cl)cc2)sc1C1(C)CC(c2ccccc2)=NO1 (configuration not stated),1.9% (inactive)
23,N#CC1=C(N)N(c2ccccc2)C2=C(C(=O)CCC2)C1c1ccccc1 (configuration not stated),6.6% (inactive)
24,COCCNC(=S)N1CCN(C)CC1,0.5% (inactive)
25,CC[C@@H](C)[C@@H](C(=O)N1CCN(C(=O)OC(C)(C)C)CC1)n1cc(CCC(=O)O)nn1,2.1% (inactive)

row,Structure (SMILES),inhibition
1,Fc1cccc(Cl)c1CSc1ccc(-c2ccco2)nn1,40.3% (inactive)
2,CCc1nc(NCCO)c(C#N)c2c1CCCC2,-0.2% (inactive)
3,NNC(=O)c1cccc(COCC(F)(F)C(F)F)c1,-0.3% (inactive)
4,Nc1c(Cl)cc(S(N)(=O)=O)cc1S(N)(=O)=O,0% (inactive)
5,COc1ccc(Br)c2c1C(=O)CC2,-4% (inactive)
6,CCOC(=O)Cc1csc(SCc2cc(=O)oc3cc(O)ccc23)n1,77.8% (active)
7,CCC(=O)c1ccc(OCC(=O)Nc2ccc3nc(C)sc3c2)cc1,1.3% (inactive)
8,CCCC(=O)N1c2ccccc2NC2=C(C(=O)CCC2)C1c1ccc(F)cc1 (configuration not stated),-0.4% (inactive)
9,CCn1c(NC(=O)c2ccccc2)c(-c2cccs2)c(=O)c2ccccc21,-4.7% (inactive)
10,O=C(NNS(=O)(=O)c1ccccc1)c1cnn(-c2ccc(Cl)cc2)c1C(F)(F)F,1.6% (inactive)
11,N=c1oc2ccccc2cc1C(=O)N/N=C/c1ccccc1,-2.3% (inactive)
12,CCCCN(CCCC)CC(O)Cn1c2ccccc2c(=O)c2ccccc21 (configuration not stated),80.3% (active)
13,CCN(CC)S(=O)(=O)c1ccc(N2CCOCC2)c(C(=O)O)c1,1% (inactive)
14,COc1ccc(-c2csc3ncnc(Oc4ccc5c(C)cc(=O)oc5c4)c23)cc1,-0.5% (inactive)
15,CCOc1cccc(/C=N/N2C(=O)CSC2=S)c1O,51.1% (active)
16,CCn1c(=N)c(C(=O)NCCCOC)cc2c(=O)n3cccc(C)c3nc21,19.3% (inactive)
17,COc1ccc(CCNC(=O)CCn2c(=O)c3ccccc3n(CC(=O)NCC3CCCO3)c2=O)cc1OC (configuration not stated),-1.8% (inactive)
18,O=C(Nc1nnc(CCN2CCCCC2)s1)c1cccc(Cl)c1,2.2% (inactive)
19,CCc1nc2sc3c(Cl)ncnc3c2c2c1CCCC2,-0.7% (inactive)
20,Cc1cccc(N2C(=O)C3C(c4ccccc4)OC4(C(=O)c5ccccc5C4=O)C3C2=O)c1 (configuration not stated),115% (active)
21,NC(=O)c1c(Nc2nc3c(F)cccc3s2)sc2c1CCCC2,117% (active)
22,CCN(CC)CCCN=C(N)N,2.2% (inactive)
